Reference: the RNAGym collection of RNA variant scans (doi:10.1126/science.aae0568)
Fewer inactive variants are shown than the library holds.

B1: tRNA (parent)
chain: GUUCCGUUGGCGUAAUGGUAACGCGUCUCCCUCCUAAGGAGAAGACUGCGGGUUCGAGUCCCGUACGGAACG

Variants of: B1
Test: yeast fitness relative to wild type (ratio to wild type); higher = fitter; tRNA-Arg(CCU), competitive growth, 37 C, YPD
Method in brief: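 Start and end populations of a pooled competition were compared by 100-nucleotide paired-end sequencing of gene amplicons. The Saccharomyces cerevisiae strains carried tRNA-Arg(CCU) gene variants at the native genomic locus, synthesised with a 3% per-site mutation rate at 69 sites, and competed in YPD at 37°C for 24 hours in six parallel replicates. Darwinian fitness relative to wild type was based on the change in genotype frequencies. Genotypes required ≥ 100 starting reads, and estimates < 0.5 were set to 0.5.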

Row | Variant | yeast fitness
1 | G18A A21C A43C G48A G52A G63A | ≤ 0.5
2 | G9A U19G A37C A43U C46G G68A | ≤ 0.5
3 | A21C A37G C49A | ≤ 0.5
4 | A15G C33G G50A | ≤ 0.5
5 | G9C U19C C29U A36U G67A | ≤ 0.5
6 | C5A C24A U26G A43C A69U | ≤ 0.5
7 | C34U U53A | ≤ 0.5
8 | U2A C4U U8G C55G G68A | ≤ 0.5
9 | A21C C27U C34U G50C G52C C61U | ≤ 0.5
10 | A15G A43C G67U A70U | ≤ 0.5
11 | U8A G18A C30A U32A U35G C55U G67A | ≤ 0.5
12 | A21U C33U | 0.732
13 | U19A C27G C31U C62U | ≤ 0.5
14 | C33U G52C G56C | ≤ 0.5
15 | U3C A15G C30A A57G | ≤ 0.5
16 | C27A C62U A65C | 0.63
17 | A15G A20U C29G A43G A70U | ≤ 0.5
18 | C31U U32G C33G | 0.591
19 | C30A A36U G68A | 0.543
20 | G18C C22G C55A A70U | ≤ 0.5
21 | A20C A42C | 0.603
22 | C4U C29U C30G | ≤ 0.5
23 | G6C A14C C29U C34G C46U A57G C66A G68C | ≤ 0.5
24 | U3A C4A U19C C27U C46A C62G A69U | ≤ 0.5

Row | Variant | yeast fitness
25 | G39A G52C C55G | 0.541
26 | U8C U13A G67U | 0.626
27 | A21G C27G C29U U35G | 0.552
28 | U3A C29A A37G | ≤ 0.5
29 | A20G C27A C46A | 0.737
30 | G6C C29U C34U | 0.561
31 | C11U A14C C29G C30G A36U A40U | 0.591
32 | U2C U35A U47A C49U C55U C66U | ≤ 0.5
33 | U2G A45U C66U G67A | ≤ 0.5
34 | G17A G38C A70C | ≤ 0.5
35 | C31G U64G | 0.714
36 | A15U C33A A37G U53C | 0.668
37 | U8C C31G G50C G56C | ≤ 0.5
38 | C5A G9C A21U A69C | ≤ 0.5
39 | C5A G18C | 0.569
40 | C11U G52A A69C | 0.865
41 | C30A A43U G58C U64G | ≤ 0.5
42 | G6C C11U U19C G44C G68A | ≤ 0.5
43 | C29G G39A G41A | ≤ 0.5
44 | U2A A20C C27U G58C A69C | ≤ 0.5
45 | C31G G58C G67C | 0.533
46 | C27U A37C A40U A43U | 0.541
47 | G12C G18C C55U C60G | ≤ 0.5
48 | A20G G38C | 0.789

Row | Variant | yeast fitness
49 | U16G U35A A45C G52A | ≤ 0.5
50 | G12A A37G G39C A57C | ≤ 0.5
51 | G18A G51C A65U | ≤ 0.5
52 | G23C C29A C49U | 0.596
53 | U2G A37C C49U A70C | ≤ 0.5
54 | C22U U47C | 0.857
55 | G12A C31A U32C U53C C60G | ≤ 0.5
56 | G12A A15U A21C C49U | ≤ 0.5
57 | U3A A20U C29G C49G G63C | ≤ 0.5
58 | C4A U13C G23C C34G A40G A45G U53C U64A | ≤ 0.5
59 | C11G G23C A36G A37G A70G | 0.55
60 | C4G G10A C22G C55A | 0.555
61 | C4G A14C G25C | 0.8
62 | C4U C33A G41C C60U A65U A69U | ≤ 0.5
63 | U2A G67C | 0.792
64 | U3C G9A C11U | 0.808
65 | C4G C49U G52A | 0.55
66 | U2G U3G C11U G52C C55G A70G | ≤ 0.5
67 | C5G U26C C30U C49U A69U | ≤ 0.5
68 | A43C U54A A57G | ≤ 0.5
69 | C4G U19A A37U A42G A65C G67A | ≤ 0.5
70 | U2C A14G G48C | 0.709
71 | C5U U53C | 0.747
72 | C27A A36C A42U U64G | ≤ 0.5

Row | Variant | yeast fitness
73 | G10C U28G G39A C49A C55U | ≤ 0.5
74 | C11G A14C C30U G67U | ≤ 0.5
75 | A40U G63C U64C | 0.53
76 | G23A G25A A40U C61U | ≤ 0.5
77 | A42C G50A | 0.745
78 | U16G G68U | 0.853
79 | U3C A43U A45G G63A | ≤ 0.5
80 | U2C C29A U53C C62A G67A | ≤ 0.5
81 | G23C C33G C46A | 0.53
82 | G6A C55A G67A | 0.534
83 | G12C | 0.98
84 | C5U A37U A69U | 0.634
85 | C11U A21U G50C U64C | 0.597
86 | G48A C60G G63C | ≤ 0.5
87 | G12C G39A A42C | ≤ 0.5
88 | G17C U32G C33U G56A G58A | ≤ 0.5
89 | G17A C34G G67U | ≤ 0.5
90 | U13G A20U C22U C24A A45G C55U | ≤ 0.5
91 | G18A U53G | ≤ 0.5
92 | U28C G63C U64A C66G | ≤ 0.5
93 | U7C G68U | 0.674
94 | G63C G67C | 0.605
95 | G6A U8C G12C C29G C30U A45U C62U A69U | 0.823
96 | U7A G23C C33G A42G C46U U64C | ≤ 0.5

Row | Variant | yeast fitness
97 | U16A G23C C29U G58A | ≤ 0.5
98 | U8A C29U G51C A57G | ≤ 0.5
99 | U8A G18C C27U G51C C55A C62U A65U G68A A69U | ≤ 0.5
100 | C34G C46U | 0.616
101 | U54A C61G A69C | 0.57
102 | C27A G38C A40U U53A | ≤ 0.5
103 | C11U U19A A43U C49U U59A G63A | ≤ 0.5
104 | A42C A70C | 1.02
105 | U3C U13C | 0.841
106 | U7A C24G C29G C30U A40C G68C | 0.663
107 | A14U C29G G67A | 0.542
108 | C22G U28A C31G C55A G68C | 0.539
109 | C29A C33U U47A | ≤ 0.5
110 | C5U U8A A70C | 0.583
111 | C11G C29G G50C | ≤ 0.5
112 | A20U C55U | 0.76
113 | C34A C49A G63U G67A | ≤ 0.5
114 | G6A A20U C29G C49G G63C | ≤ 0.5
115 | G41C A45U C55U | ≤ 0.5
116 | C5G G18A | 0.713
117 | G12A U16G | 0.815
118 | G10A U13C A40C | ≤ 0.5
119 | U7A C11A | ≤ 0.5
120 | C11A U16A | 0.58

Row | Variant | yeast fitness
121 | U19C U64G | 0.789
122 | G12C A14G G25A G41C C61U A70G | ≤ 0.5
123 | A15U C34G A37G A40C C62U A65U | ≤ 0.5
124 | A20U A69U | 1.05
125 | C5G G41C G67C | 0.631
126 | A40U A43U A70U | 0.664
127 | C34G A43U | 0.625
128 | C31G C46U C49U G56C | ≤ 0.5
129 | U19A C27A G52C | ≤ 0.5
130 | C22U C29U C33U A37C A43U C55A | ≤ 0.5
131 | G39A A45C C61A | 0.618
132 | U28C C29U A45C | 0.545
133 | G23A G52A G63A | ≤ 0.5
134 | U8G G17A C31A | ≤ 0.5
135 | U19A C24U G38A U54C C66A | 0.511
136 | C29G C61A C62U | ≤ 0.5
137 | A43G G56C | 0.766
138 | U7G C11G C34U G41A U54C U64C | ≤ 0.5
139 | C33G A40G G52C | ≤ 0.5
140 | A14U A43C A65U | ≤ 0.5
141 | C4U A15U U53A C62A | ≤ 0.5
142 | C30U A43U C61G A69C | ≤ 0.5
143 | A21G C66U A69U | 0.771
144 | A21U C46A C62U C66U | ≤ 0.5

Row | Variant | yeast fitness
145 | U2C U35A G56A | 0.576
146 | C27A C30A C66A | 0.561
147 | A14C C24G G52C C55U C66U | ≤ 0.5
148 | C11G G51U | 0.601
149 | U26A C30G C33U | 0.604
150 | C5A C31G A37G | 0.538
151 | U7C C30U C34A | ≤ 0.5
152 | C27U C29A C55G A65G | ≤ 0.5
153 | C24G C33U U35A C61G | ≤ 0.5
154 | A14C U19G C31G C33U A42G U64C A65G | ≤ 0.5
155 | G6A A65C A70U | 0.712
156 | C11U C34U A43G | ≤ 0.5
157 | G6A G10C C24U C34U A36U C46A | ≤ 0.5
158 | C5U G56A A65G C66U | 0.671
159 | U3A U59C | 0.884
160 | U3C G10C C11G C24G | ≤ 0.5
161 | C62G G68C | 0.592
162 | U19A C55G A57G | 0.5
163 | U2C A14C C46A A65G | ≤ 0.5
164 | U26A C49U G52C | ≤ 0.5
165 | C22G C24G A45C U47C G63C | ≤ 0.5
166 | G18A G39A A40C A70U | ≤ 0.5
167 | U16A C22U A69U | 0.64
